Screening data as filed in PubChem.
Rows were chosen to be rich in hits. Some 3% of all compounds tested hit in one or more screens of this group.
sEH inh: soluble epoxide hydrolase inhibitors, primary screen, biochemical, human sEH | Bifunctional epoxide hydrolase 2 (Homo sapiens), P34913 | recombinant human sEH enzymatic activity assay | inhibition, % at 2 µM | 91,000 compounds, 0.34% hits | AID 707, 2007; in the data active = inhibition above about 80%
Target sequence (P34913 whole entry, looked up): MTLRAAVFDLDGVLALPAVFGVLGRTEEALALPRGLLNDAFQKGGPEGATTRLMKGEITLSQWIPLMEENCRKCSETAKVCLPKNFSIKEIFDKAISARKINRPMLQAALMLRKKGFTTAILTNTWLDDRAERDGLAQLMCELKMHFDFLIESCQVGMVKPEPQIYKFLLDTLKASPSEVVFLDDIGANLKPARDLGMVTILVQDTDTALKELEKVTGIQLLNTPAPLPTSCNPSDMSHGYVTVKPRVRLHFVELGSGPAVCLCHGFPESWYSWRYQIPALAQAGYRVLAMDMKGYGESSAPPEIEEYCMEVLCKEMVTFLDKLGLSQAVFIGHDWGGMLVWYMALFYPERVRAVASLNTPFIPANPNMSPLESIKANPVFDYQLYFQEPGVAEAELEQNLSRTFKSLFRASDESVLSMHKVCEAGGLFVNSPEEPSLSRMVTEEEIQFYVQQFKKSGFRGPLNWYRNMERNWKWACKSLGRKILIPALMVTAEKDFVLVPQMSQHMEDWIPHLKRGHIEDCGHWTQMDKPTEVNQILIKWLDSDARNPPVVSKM
sEH act: soluble epoxide hydrolase activators, primary screen, biochemical, human sEH; Bifunctional epoxide hydrolase 2 (Homo sapiens), P34913; 91,000 compounds, 0.04% hits; activation, % at 2 µM; purified human sEH enzymatic activity, activator screen; in the data active = activation above about 37%
Yeast life ext: compounds extending yeast replicative lifespan, primary screen, S. cerevisiae, OD615 | S. cerevisiae growth with nicotinamide; deaD strain in restrictive glucose medium | inhibition of the nicotinamide effect, % at 10 µM | 130,000 compounds, 0.68% hits | AID 775, 2007;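 active = inhibition above a set limit, placed 3 SD over the median of all compounds, cut at about 26% in these data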;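 also: 0% = nicotinamide-treated wells and 100% = cells grown without nicotinamide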
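assay system = DeaD-strain S. cerevisiae | buffer or medium = restrictive glucose medium | reagent = 1.5 mM nicotinamide | compound = 10 µM single point, 0.25% DMSO | incubation = 48 h compound exposure at 30 °C, humidified | signal = OD615 measurement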
Measles CPE: compounds protecting cells from measles virus cytopathic effect, primary screen, measles RdRp inhibitor project, single point, MLSMR library, absorbance. 140,000 compounds, 1.5% hits. protection (pct of control), % at 4 µM. Measles virus-infected cells, CPE protection. AID 841, 2007; in the data active = protection mostly above about 24%, no sharp cut-off; inactive = mostly below about 26%
Yeast growth inh: growth inhibitors of yeast BB579 in restrictive medium, primary screen, yeast lifespan-shortening project, S. cerevisiae; AID 804, 2007; inhibition, % at 10 µM; OD615, 48 h; 140,000 compounds, 0.51% hits;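 active = inhibition above a set limit, 3 SD over the mean compound inhibition, cut at about 44% in these data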
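Assay system – yeast BB579 (DeaD) · Dosing – single compound dose of 10 µM, 0.25% DMSO final · Detection – OD615 turbidity measurement · Buffer or medium – CSMM-D restrictive synthetic medium containing dextrose (glucose) · Benchmarks – positive control amphotericin B 10 µg/mL · Incubation – 48 h exposure, 30 °C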
SDO1 yeast rescue: growth rescue of sdo1-depleted yeast, primary screen, S. cerevisiae, bone marrow failure model; S. cerevisiae sdo1-depleted JHY4D growth rescue, OD600 30 h; stronger effect = higher value; pdr5 snq2 efflux-pump mutant strain; z-score at 10 µM; 140,000 compounds, 0.21% hits; AID 817, 2007;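 active = z-score above 3 at both the 24 hr and the 30 hr optical density reads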;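 also: z-score against mean and SD of all compound wells on the same plate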
* = called active by the depositor; · = no result shown.

SMILES | sEH inh | sEH act | Yeast life ext | Measles CPE | Yeast growth inh | SDO1 yeast rescue
O=C(COc1ccccc1)NNC(=S)NC(=O)c1ccc(Cl)cc1Cl | 1.1 | 1.6 | · | 3.8 | 88.3* | -1.45
COc1cccc(CN2C(=O)CCC2(C)C(=O)NC2CCCC2)c1 (stereo not drawn) | -4.2 | 1.3 | -5.7 | 4.2 | -29.7 | 0.54
C=CCn1c(SCC(=O)N2CCN(C(=O)c3ccco3)CC2)nc2sc(CC)cc2c1=O | 8.7 | -8.2 | -8.9 | 13.0 | -21.1 | -0.51
CCCCC(=O)NC(=S)NNC(=O)CC#N | 9.9 | -8.1 | -4.0 | 0.3 | -2.2 | 0.72
CCC1CCCCN1S(=O)(=O)c1ccc(S(=O)(=O)N(Cc2cccs2)C2CC2)cc1 (stereo not drawn) | · | · | 33.0* | 42.2* | -37.3 | -0.54
O=C(c1ccco1)N1CCN(C(=O)C2CCCc3c2[nH]c2ccc(Cl)cc32)CC1 (stereo not drawn) | 7.3 | -4.2 | -5.6 | 81.8* | -39.5 | -1.3
O=C(CN(c1ccc(Cl)c(C(F)(F)F)c1)S(=O)(=O)c1ccccc1)N/N=C/c1cccc2c1OCCO2 | 3.4 | -2.7 | 3.6 | 4.3 | -27.8 | -0.78
NC(=O)CC(NC(=O)OCc1ccccc1)C(=O)O (stereo not drawn) | -10.7 | 10.1 | -4.3 | 23.5 | 0.5 | -0.23
CC(=O)c1c(OC(=O)c2ccc(C)cc2)c2ccccc2n1C | -4.5 | 4.1 | -19.4 | 71.2* | -4.0 | -1.09
CCCOc1ccc(S(=O)(=O)NNC(=O)c2cc3ccccc3o2)cc1 | · | · | -2.6 | 20.7 | -1.6 | -1.24
Cn1c(Sc2ccc(Br)cc2)c(C=O)c2ccccc21 | -5.3 | 4.2 | -6.8 | 17.8 | -30.9 | -0.8
CN1CCN(CC(=O)Nc2ccc(Cl)cc2Cl)CC1 | -13.3 | 19.0 | 40.0* | 4.7 | -25.1 | 0.08
CCn1c(SCC(=O)Nc2oc(-c3ccccc3)c(-c3ccccc3)c2C#N)nnc1-c1ccncc1 | 15.8 | -16.6 | -11.8 | 5.8 | -31.9 | -0.65
O=C(CN(Cc1ccco1)C(=O)CNS(=O)(=O)c1ccccc1)NCc1ccccc1 | -30.5 | 29.2 | -7.4 | 13.6 | -35.0 | 1.32
O=C(/C=C/c1ccccc1)N/C(=C/c1ccccc1)C(=O)N1CCCCC1 | -13.1 | 10.9 | -4.4 | 47.3* | -10.6 | 1.44
CC(=O)CSc1nc2ccccc2o1 | 5.9 | -5.6 | · | 20.5 | -9.1 | 0.42
O=C1C2CCCN2C(c2cccs2)N1c1ccc(Cl)cc1 (stereo not drawn) | · | · | -4.7 | 25.2* | -39.5 | -0.25
O=C(c1ccccc1)c1nn(-c2ccc(Cl)cc2)c(=O)cc1C(F)(F)F | 16.7 | -19.0 | 32.0* | 11.2 | -13.8 | -1.19
O=C1ON=C(c2ccccc2)/C1=C/c1ccc(OS(=O)(=O)c2ccccc2)cc1 | · | · | 11.2 | 4.2 | 58.5* | 0.03
CCc1nc(Nc2ccc3c(c2)OCO3)c2oc3ccccc3c2n1 | -0.4 | -1.3 | -30.1 | 57.0* | -57.1 | -1.5
COCCN(Cc1cc2ccc(C)cc2n2nnnc12)Cc1nnnn1C(C)(C)C | -7.3 | 7.3 | · | 12.5 | -39.2 | -0.6
O=C(CNC(=O)c1cc2ccccc2o1)NCc1cccs1 | 12.9 | -12.9 | -8.0 | 6.0 | -24.8 | -0.01
O=C(NN1C(=O)c2ccccc2NC1c1ccccn1)c1ccccc1 (stereo not drawn) | · | · | -2.4 | 11.6 | -15.0 | 1.4
O=[N+]([O-])c1ccc(Sc2nc3ccccc3o2)c([N+](=O)[O-])c1 | 3.8 | -7.1 | -11.3 | 27.0 | 98.9* | -2.73
COc1ccccc1C1N(c2ccc(Cl)cc2)C(=O)C2CCCN21 (stereo not drawn) | 10.3 | -8.8 | 3.6 | 6.2 | -72.7 | 0.85
SMILES | sEH inh | sEH act | Yeast life ext | Measles CPE | Yeast growth inh | SDO1 yeast rescue
CC1=NOC(=O)/C1=C/c1ccc(-c2ccc(Cl)cc2)o1 | -5.1 | 4.1 | -7.2 | 7.9 | 92.5* | -1.58
CS(=O)(=O)N1CCC(C(=O)N2CCc3ccccc3C2)CC1 | -39.3 | 38.6* | -7.4 | 13.2 | -18.9 | 1.2
O=C(CCCN1C(=O)c2ccccc2C1=O)Nc1ccc(S(=O)(=O)N2CCCCC2)cc1 | 89.0* | -88.8 | -0.5 | 5.6 | -16.3 | -1.16
COc1cccc(CSc2nc3ccccc3cc2C=O)c1 | -17.7 | 18.3 | 84.2* | 13.3 | -54.2 | -1.78
O=C(CN(C(=O)C1CSC(=O)C1)c1ccccc1F)NCc1ccc2c(c1)OCO2 (stereo not drawn) | -8.0 | 7.4 | -8.7 | 63.0* | -33.3 | 0.12
CNc1nnc(-c2cc3cc(Cl)ccc3oc2=O)s1 | 7.3 | -12.5 | -12.1 | 1.2 | 56.8* | -0.58
Cc1cc(C)cc(CC(Cc2nc3ccccc3[nH]2)c2nc3ccccc3[nH]2)c1 (stereo not drawn) | -4.8 | 8.3 | -5.8 | 36.5* | 4.8 | -0.68
O=C(COC(=O)CC(c1ccccc1)c1ccccc1)Nc1c(F)cccc1F | · | · | 12.2 | 4.5 | -71.5 | -1.44
O=C(Nc1scc(-c2ccc(F)cc2)c1C(=O)O)c1ccco1 | -18.4 | 18.0 | 97.3* | 4.5 | -18.5 | 0.98
CCCn1c(=O)[nH]c(=O)c2[nH]cnc21 | · | · | 6.7 | 8.1 | -20.4 | -0.46
COc1ccccc1/C=N\N=C(\N)c1ccccn1 | · | · | -3.8 | 6.4 | 1.7 | 0.91
Cc1ccc2nc(N3CCN(C=O)CC3)nc(-c3ccccc3)c2c1 | -7.9 | 8.7 | · | 10.2 | -48.4 | -1.25
CC(NC(=O)NC12CC3CC(CC(C3)C1)C2)C1CCCO1 (stereo not drawn) | 90.0* | -89.8 | -6.0 | 11.5 | -24.5 | 0.22
Cc1ccc(C(=O)N/N=c2\sc3ccccc3n2C)cc1 | · | · | -4.7 | 27.0 | 7.1 | -0.17
CCOC(=O)c1sc(NC(=O)COC(=O)C(CCSC)NC(C)=O)nc1C (stereo not drawn) | · | · | 2.3 | 17.5 | -44.7 | 1.2
COc1ccc(C(=O)NN2CC(O)=C(c3nc4ccccc4n3C)C2=N)cc1OC | · | · | 0.5 | 14.6 | -13.2 | 0.8
CCOC(=O)C1=C(N)OC2=C(C(=O)CC(C)(C)C2)C1c1cccs1 (stereo not drawn) | 8.9 | -4.1 | · | 7.1 | -47.9 | -0.89
COc1c2c(nc3occc13)C(CCC(C)(C)O)(OC)C(O)CC2 (stereo not drawn) | -10.9 | 11.1 | -13.5 | 76.0* | -29.9 | 0.85
Cc1ccc(C2CC(c3ccccc3)=NN2C(=O)CSc2nnc(-c3ccncc3)n2C)o1 (stereo not drawn) | · | · | -1.3 | 29.4 | 0.7 | 1.05
O=C(NCc1ccc2c(c1)OCO2)C1CCC(CNS(=O)(=O)c2cccc3nsnc23)CC1 (stereo not drawn) | 94.3* | -94.3 | -3.4 | 8.3 | -6.8 | 0.63
C=CCn1c(COc2ccccc2F)nnc1SCC(=O)c1c[nH]c2ccccc12 | · | · | -2.3 | 5.5 | -29.7 | -0.31
COC(=O)Cc1cc(=O)n(-c2nc3ccccc3[nH]2)[nH]1 | · | · | -5.5 | 12.1 | 71.5* | 0.66
Cc1cc(C)nc(SCc2cc(=O)c(OC(=O)c3ccc(S(=O)(=O)N(C)C)cc3)co2)n1 | · | · | -4.9 | 15.7 | -18.4 | -1.02
O=C(N/N=C/c1ccc(Br)cc1)c1ccccc1-n1cccc1 | -0.5 | 1.7 | -22.8 | 1.7 | -16.3 | -0.87
O=C(CSCc1c(F)cccc1Cl)NCc1cccnc1 | · | · | 2.2 | 39.6 | -20.6 | -0.39
